Experimental data from different studies.
Each line is one published result; the experiments were not run side by side.
DPP4: Dipeptidyl peptidase 4 (DPP4, Homo sapiens, UniProt P27487)
CDK1: Cyclin-dependent kinase 1 (CDK1, Homo sapiens, UniProt P06493)
CDK9: Cyclin-dependent kinase 9 (CDK9, Homo sapiens, UniProt P50750)
AKT1: RAC-alpha serine/threonine-protein kinase (AKT1, Homo sapiens, UniProt P31749)

SMILES | target | observed | mode | technique | concentration | quantity | value
Cn1c(=O)cc(N2CCC(N)CC2)n(Cc2nc3ccc(Br)cc3c(=O)n2-c2ccccc2)c1=O | DPP4 | enzyme activity | inhibitor |  | 20 µM | inhibition | 12.9%
CCO[C@@H](Cc1ccc(OCCc2ccc(OS(C)(=O)=O)cc2)cc1)C(=O)O | CDK1 | enzyme activity | inhibitor | ADP detection | 10 µM | inhibition | 65.9%
CN(C)c1ncnc2c1ncn2[C@@H]1O[C@H](CCl)[C@@H](NC(=O)[C@H](CSC(c2ccccc2)c2ccccc2)NC(=O)OC(C)(C)C)[C@H]1O | Aminopeptidase N (ANPEP, Homo sapiens, UniProt P15144) | enzyme activity | inhibitor | fluorescence | 10 µM | inhibition | 4.6%
COc1ccc(S(=O)(=O)N(CC(=O)NO)CC(C)C)cc1 | Stromelysin-2 (Homo sapiens, UniProt P09238) | enzyme activity | inhibitor |  | 0.5 µM | inhibition | 47.4%
Cc1cc2cc(Oc3ccnc(Nc4cccc(CS(=O)(=O)NCCN(C)C)c4)n3)ccc2[nH]1 | CDK1 | enzyme activity | inhibitor | ADP detection | 100 µM | inhibition | 100%
COc1cc(-c2cncc3c2CN(C)Cc2cc(N4CCNCC4)ccc2-3)cc(OC)c1OC | Cyclin-dependent kinase 9, with cyclin T1 (CDK9, Homo sapiens, UniProt P50750) | enzyme activity | inhibitor |  | 1 µM | remaining activity | 100%
CC(=O)c1c(C)c2cnc(Nc3ccc(N4CCNCC4)cn3)nc2n(C2CCCC2)c1=O | CDK9 | enzyme activity | inhibitor | ADP detection | 1 µM | activity vs control | 106%
Cn1c(=O)cc(N2CCC(N)CC2)n(Cc2nc3ccccc3c(=O)n2-c2ccc(F)cc2)c1=O | DPP4 | enzyme activity | inhibitor |  | 20 µM | inhibition | 19.9%
O=C1NC(=NCc2cccs2)S/C1=C\c1ccc2ncccc2c1 | CDK1 | enzyme activity | inhibitor | ADP detection | 100 µM | inhibition | 100%
C=CC(=O)N1CCC(COCC(=O)N2CCN(c3nc(-c4cnc(N)nc4C(F)F)nc(N4CCOC[C@@H]4C)n3)CC2)CC1 | CDK9 | binding |  | competition with immobilised ligand | 1 µM | remaining binding | 100%
Cc1cc([C@@H](C)Nc2ccccc2C(=O)O)c2nc(N3CCC(F)(F)CC3)c(C#N)c(=O)n2c1 | AKT1 | binding |  | competition with immobilised ligand | 1 µM | remaining binding | 100%
Cn1c(=O)cc(N2CCC(N)CC2)n(Cc2nc3ccccc3c(=O)n2-c2ccc(F)c(Cl)c2)c1=O | DPP4 | enzyme activity | inhibitor |  | 20 µM | inhibition | 32.5%
CNc1ncc2c(/C=C/C(=O)N3CCC(OC)CC3)nn(Cc3cccc(C(F)(F)F)c3)c2n1 | AKT1 | enzyme activity | inhibitor | radiometric | 1 µM | remaining activity | 101%
